CHRM5 PAM: positive allosteric modulators of human muscarinic M5 receptor. P08912. CHO-K1 hM5, Fluo-8 calcium, ACh EC20 PAM; 0% = ACh EC20, 100% = ACh EC100. activation, % at 3 µM. 0.3% of 360,000 active. AID 624038;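 active = activation above the run cutoff, the mean activation of all test compounds plus 3 SD, cut at about 18% in these data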
Target sequence (P08912 whole entry, looked up): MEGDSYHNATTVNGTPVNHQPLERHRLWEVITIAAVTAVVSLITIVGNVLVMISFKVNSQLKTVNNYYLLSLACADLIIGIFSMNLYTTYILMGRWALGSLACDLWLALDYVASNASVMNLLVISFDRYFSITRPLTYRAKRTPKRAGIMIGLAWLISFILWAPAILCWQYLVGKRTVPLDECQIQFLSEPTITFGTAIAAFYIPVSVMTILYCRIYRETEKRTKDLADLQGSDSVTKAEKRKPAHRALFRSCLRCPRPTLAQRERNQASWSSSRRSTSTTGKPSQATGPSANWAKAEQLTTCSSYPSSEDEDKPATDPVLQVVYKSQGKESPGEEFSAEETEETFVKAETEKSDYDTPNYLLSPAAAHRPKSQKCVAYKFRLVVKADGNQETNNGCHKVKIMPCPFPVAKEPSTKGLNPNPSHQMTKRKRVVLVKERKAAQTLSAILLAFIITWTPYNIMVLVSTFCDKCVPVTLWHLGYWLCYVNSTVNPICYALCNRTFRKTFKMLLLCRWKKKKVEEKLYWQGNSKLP
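Test system: CHO-K1 hM5 cells / Doses: single-point, 3 µM nominal / Times: Post-acetylcholine fluorescence recording 140 s / Technique: Fluo-8 calcium fluorescence / Measure: Max/basal fluorescence ratio as % of EC20–EC100 ACh window / Benchmarks: low control EC20 acetylcholine (0%), high control EC100 acetylcholine (100%) / Replicates: one well per compound, no replicates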
M1 antag: blocks human M1 muscarinic receptor | CHO-K1 hM1, Fluo-8 calcium fluorescence, ACh EC80 antagonist | inhibition, % at 3 µM | 1.3% of 360,000 active | AID 588852;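 active = percent inhibition above its own plate's cutoff, namely the mean of that plate's compound wells plus 3 SD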;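 note: peak over basal fluorescence ratio during 140 s after agonist addition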
CHRM1 agonist: activates human CHRM1 receptor. CHO-K1 hM1, Fluo-8 calcium fluorescence, agonist mode; 0% DMSO, 100% acetylcholine EC100. 0.33% of 360,000 active. P11229. activation, % at 3 µM. AID 588814;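 active = activation above the run's mean compound activation plus 3 SD, cut at about 16% in these data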;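 note: peak over basal fluorescence ratio within a 140 s kinetic read after compound addition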
M5 ag: agonists of human muscarinic M5 receptor (CHRM5). CHO-K1 hM5 cells, Fluo-8 calcium fluorescence; 0% DMSO wells, 100% maximal acetylcholine response. activation, % at 3 µM. 0.19% of 360,000 active;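 active = activation above the run's mean over test compounds plus 3 SD, cut at about 23% in these data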;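 note: signal is peak over basal fluorescence ratio across the kinetic read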
M5 antag: blocks acetylcholine activation of human M5 receptor; P08912; CHO-hM5 cells, Fluo-8 calcium fluorescence, ACh EC80; inhibition, % at 3 µM; 0.59% of 360,000 active; AID 624040;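 active = inhibition above a per-plate cutoff, the mean of that plate's test compounds plus 3 SD, cut at about 27% in these data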
CHRM1 PAM: positive allosteric modulators of human M1 muscarinic receptor | AID 588819 | 0.088% of 360,000 active | CHO-K1 hM1, Fluo-8 calcium fluorescence, ACh EC20; 0% = ACh EC20, 100% = maximal ACh | P11229 | activation, % at 3 µM; in the data active = activation above about 19%, passing the limit was not always enough
Hits are given with their value; . = inactive; / = no result given; ! = not active in a repeat. Most compounds without a hit are left out; they make up all but 2% or so of the library.

SMILES	CHRM5 PAM	M1 antag	CHRM1 agonist	M5 ag	M5 antag	CHRM1 PAM
CC(C)CC1Nc2ncnc(N3CCN(c4ccccn4)CC3)c2N(Cc2ccc(Br)cc2)C1=O (stereo not given)	.	40!	.	.	.	.
COCCCNc1nc(N)c([N+](=O)[O-])c(Nc2cc(OC)ccc2OC)n1	.	.	.	36	.	.
O=C(c1ccc2c(=O)n3c(nc2c1)CCCCC3)N1CCN(c2cccc(Cl)c2)CC1	.	32	.	.	.	.
Fc1ccc(-[n+]2nc(Nc3ccccc3)sc2-c2c3ccccc3cc3ccccc23)cc1	.	.	19.3	35.9	39.0	.
CCN1C(=O)c2cccc3c(N)ccc(c23)C1=O	.	47.9	191.9	104.0	27.0	.
O=C(NCc1cccnc1)c1csc([C@H]2C[C@H](O)[C@@H](CO)O2)n1	.	.	.	.	.	.
CCOC(=O)Nc1ccc2c(c1)N(C(=O)OC)c1ccccc1CC2	.	.	.	.	.	.
CC(C)Cn1c(NCCN(C)C)nc2c1c(=O)[nH]c(=O)n2C	.	.	.	.	.	.
CCC(C(=O)NC(C)(C)C)n1c(-c2ccc(C)cc2)nc2ccccc21 (stereo not given)	.	/	/	.	.	/
NC1=NC(=O)C(=Cc2ccccc2)S1	.	.	.	.	.	27
CCn1c(=O)c(C(=O)NNC(=O)c2ccccc2F)c(O)c2ccccc21	.	.	.	.	.	.
CCOC(=O)C1CCCN(Cc2cc(OC)c(O)c(OC)c2)C1 (stereo not given)	.	.	42	.	.	.
CC(C)OC(=O)C1C2C=CC3(CN(Cc4cccs4)C(=O)C13)O2 (stereo not given)	.	.	.	.	.	.
Cc1cc(C(=O)NCCc2ccc(S(N)(=O)=O)cc2)no1	18	.	.	.	.	.
COc1ccc2cc1Oc1ccc(cc1)C[C@H]1c3c(cc4c(c3Oc3cc5c(cc3OC)CCN(C)[C@@H]5C2)OCO4)CCN1C	.	.	.	.	.	.
COc1ccc(C(CNc2ccc(S(=O)(=O)N3CCCC3)cc2[N+](=O)[O-])N2CCCC2)cc1 (stereo not given)	.	75	.	.	32	.
Cc1cc(C)nc(NS(=O)(=O)c2ccc(NC(=O)c3ccccc3Br)cc2)n1	.	.	.	.	.	.
Cc1ccccc1OCCn1cc(C(=S)N2CCCC2)c2ccccc21	.	.	.	.	.	.
CCc1ccc(CNC(=O)c2ccc3c(c2)NC(=O)C(N2CCOCC2)S3)cc1 (stereo not given)	.	.	.	.	.	.
Cc1c(C(=O)N2CCN(c3ccccc3)CC2)oc2c1C(=O)CC(C)(C)C2	.	30	.	.	.	.
O=C(c1ccccc1F)N1CCN(c2cnn(-c3cccc(Cl)c3)c(=O)c2Cl)CC1	.	.	.	.	.	.
CCOC(=O)[C@]12CCC=C1N(Cc1ccco1)C(=O)[C@H](CC(=O)NCCCN1CCCC1=O)C2	.	/	/	.	.	/
c1ccc(CCC2CCCCN2Cc2nc(-c3ccc4c(c3)OCO4)no2)nc1 (stereo not given)	.	35	.	.	.	.
COCCN1Cc2cccc(C(=O)Nc3ccc(S(=O)(=O)N4CCCCC4)cc3)c2C1=O	25	.	.	.	.	.
Cc1cc(C(=O)NCCCN2CCN(C3CCCCC3)CC2)n(-c2ccccc2)n1	.	.	36	.	.	.
SMILES	CHRM5 PAM	M1 antag	CHRM1 agonist	M5 ag	M5 antag	CHRM1 PAM
CCN1CCN(C(=O)c2ccccc2N(Cc2ccccc2)S(=O)(=O)c2ccc(C)cc2)CC1	.	.	28	.	.	.
CCN(CC)C(=O)Cn1cc(C(=O)C(=O)NCc2ccco2)c2ccccc21	.	.	.	.	.	.
CC1(C(=O)Nc2cccc(Oc3ccccc3)c2)CCN1Cc1cc2ccccc2o1 (stereo not given)	.	.	.	.	.	.
CCC(=O)N1CCN(c2ccc(NC(=O)c3cc4ccccc4o3)cc2Cl)CC1	.	18	.	.	.	.
CCCC(=O)N1CCC(Cc2ccccc2)CC1	.	.	.	.	.	.
Cn1c(CCN2CCN(c3ccc(F)cc3)CC2)nc2cc(NC(=O)c3ccco3)ccc21	.	27.4	.	.	.	.
COCCNC(=O)C1(C)CCCN(C(=O)c2cccc(C#N)c2)C1 (stereo not given)	.	.	.	.	.	.
Cc1nn(C)c(C)c1N1C(=O)c2cccc3c(Br)ccc(c23)C1=O	.	.	.	.	.	.
COc1ccc(CCNc2oc(Cc3cccc4ccccc34)nc2C#N)cc1OC	.	.	.	.	.	.
Cc1cc2c3c(c1)C(C)CC(C)(C)N3C(=O)C2=O (stereo not given)	.	.	.	.	.	.
CNc1cnc(-c2ccc(C(=O)N3CCOCC3)cc2)cn1	.	.	.	.	.	.
CCOC(=O)C1CCCN(C(=S)Nc2ccc(S(=O)(=O)N3CCOCC3)cc2)C1 (stereo not given)	.	54	63	42	.	.
CCN(CC)CCCCN1c2ccccc2Sc2ccccc21	.	101	.	.	88	.
COc1cccc(NC(=O)Nc2nc(-c3ccc(OC)c(OC)c3)cs2)c1	.	31	.	.	.	.
CN1CCN(C2=Cc3ccc(Cl)cc3Sc3ccc(F)cc32)CC1	.	.	.	.	.	.
COc1cccc(OC)c1C(=O)Nc1ccc(N2CCCC2)cc1	.	31	.	.	.	.
Cc1ccc(S(=O)(=O)N2C(=O)CCC2C(=O)O/N=C(\N)c2ccccc2)cc1 (stereo not given)	.	.	18	.	.	.
O=C(CCN1CCN(CCO)CC1)Nc1ccc(OCc2ccccc2)cc1	.	.	.	.	.	.
CCC(=O)Nc1ccc2c(c1)nc(CCN1CCCCC1)n2C	.	.	.	.	.	.
CCOc1ccc(C2C(C#N)=C(N)SC(N)=C2C#N)c(OCC)c1	.	.	18	.	.	.
CC(=O)Nc1ccc(C(=O)N2CCc3cc4c(cc3C2C)OCCCO4)cc1 (stereo not given)	.	57	.	.	.	.
O=C(NNC(=O)C1CCN(S(=O)(=O)c2cccc(C(F)(F)F)c2)CC1)C1CC1	.	.	.	.	.	.
COC(=O)c1ccc2[nH]c(C)cc(=O)c2c1	.	69	.	.	.	.
COc1cc(-c2nc3ccccn3c2NCC2CCCO2)ccc1O (stereo not given)	.	24	.	.	.	.
O=C(O)CCCCCN1C(=O)/C(=C/c2cn(-c3ccccc3)nc2-c2cccs2)SC1=S	.	.	.	.	.	.
